We go through 17 compounds from ChEMBL document CHEMBL4665741, “Synthesis and biological evaluation of thiazole derivatives on basic defects underlying cystic fibrosis” (Bioorg Med Chem Lett, 2020).

Molecules are shown by their SMILES. The source made the active and inactive calls. No cut-off for these calls is given here.

As usually defined, the EC50 is the concentration giving half of the maximal effect.

Common to all, as to type: cell-based
The subject of experiment [1] is Cystic fibrosis transmembrane conductance regulator (Homo sapiens), P13569 [F508del]. In words: Corrector activity at CFTR F508del mutant (unknown origin) expressed in forskolin/VX-770-stimulated human CFBE41o- cells co-expressing HS-YFP assessed as increase in iodide influx measuring HS-YFP quenching at 2 to 10 uM incubated for 24 hrs by fluorescent method. The settings on record: dose microM 2-10, time 24.0 hrs. In outline:
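CFBE41o- bronchial epithelial cells stably expressing F508del-CFTR and halide-sensitive YFP, incubated 24 h with compound at 2 and 10 μM, vehicle (DMSO), or VX-809 (1 μM) as positive control. F508del-CFTR activity at the plasma membrane was then read as the rate of HS-YFP quenching caused by iodide influx.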

Experiment [2] shares this test system. In words: Potentiation of CFTR F508del mutant (unknown origin) expressed in human CFBE41o- cells co-expressing HS-YFP assessed as increase in halide influx measuring HS-YFP quenching measured after acute treatment at 2 to 20 uM for 20 mins in presence of forskolin by fluorescent method. The settings on record: filed as opener, dose microM 2-20, time 20.0 min. A digest of the protocol: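 CFBE41o- cells stably co-expressing F508del-CFTR and HS-YFP were held 24 h at 32°C to rescue mutant trafficking. Cells were then acutely treated with compound (2 and 20 μM) plus forskolin (20 μM). Controls were forskolin alone and forskolin plus VX-770 (1 μM). Halide influx was read as the HS-YFP quenching rate.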

The test system is the same in experiment [3]. In words: (§1) Potentiation of CFTR F508 deletion mutant (unknown origin) expressed in CFBE41o- cells coexpressing HS-YFP assessed as increase in iodide influx measuring HS-YFP quenching incubated for 20 mins in presence of forskolin by fluorescent method. Conditions: filed as opener.
The target in experiment [4] is Cystic fibrosis transmembrane conductance regulator (Homo sapiens, UniProt P13569, F508DEL). The experiment is described as §1.
Experiment [5] deals with Cystic fibrosis transmembrane conductance regulator (Homo sapiens), P13569 [F508del]. The experiment can be described thus: Potentiation of CFTR F508 deletion mutant (unknown origin) expressed in CFBE41o- cells coexpressing HS-YFP assessed as increase in halide influx measuring HS-YFP quenching measured after acute treatment at 0.08 to 50 uM after 24 hrs in presence of forskolin by fluorescent method. The settings on record: filed as opener, dose microM 0.08-50, time 24.0 hrs. A digest of the protocol: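 Concentration-response on CFBE41o- cells co-expressing F508del-CFTR and HS-YFP, pre-incubated 24 h at 32°C to rescue maturation. Compound was added acutely over 80 nM–50 μM with forskolin. Controls were forskolin alone and VX-770 (1 μM). Activity was measured by HS-YFP quenching from halide influx.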

The test system is the same in experiment [6]. The experiment can be described thus: Potentiation of CFTR F508 deletion mutant (unknown origin) expressed in CFBE41o- cells coexpressing HS-YFP assessed as increase in halide influx measuring HS-YFP quenching measured after acute treatment at 10 uM after 24 hrs in presence of forskolin and CFTR inhibitor-172 by fluorescent method.
Experiment [7] has the same test system. In words: Potentiation of CFTR F508 deletion mutant (unknown origin) expressed in CFBE41o- cells coexpressing HS-YFP assessed as increase in halide influx measuring HS-YFP quenching measured after acute treatment at 1 uM after 24 hrs in presence of forskolin and CFTR inhibitor-172 by fluorescent method.

Cystic fibrosis transmembrane conductance regulator (Homo sapiens), P13569 [F508del], sequence (P13569 as listed by the source): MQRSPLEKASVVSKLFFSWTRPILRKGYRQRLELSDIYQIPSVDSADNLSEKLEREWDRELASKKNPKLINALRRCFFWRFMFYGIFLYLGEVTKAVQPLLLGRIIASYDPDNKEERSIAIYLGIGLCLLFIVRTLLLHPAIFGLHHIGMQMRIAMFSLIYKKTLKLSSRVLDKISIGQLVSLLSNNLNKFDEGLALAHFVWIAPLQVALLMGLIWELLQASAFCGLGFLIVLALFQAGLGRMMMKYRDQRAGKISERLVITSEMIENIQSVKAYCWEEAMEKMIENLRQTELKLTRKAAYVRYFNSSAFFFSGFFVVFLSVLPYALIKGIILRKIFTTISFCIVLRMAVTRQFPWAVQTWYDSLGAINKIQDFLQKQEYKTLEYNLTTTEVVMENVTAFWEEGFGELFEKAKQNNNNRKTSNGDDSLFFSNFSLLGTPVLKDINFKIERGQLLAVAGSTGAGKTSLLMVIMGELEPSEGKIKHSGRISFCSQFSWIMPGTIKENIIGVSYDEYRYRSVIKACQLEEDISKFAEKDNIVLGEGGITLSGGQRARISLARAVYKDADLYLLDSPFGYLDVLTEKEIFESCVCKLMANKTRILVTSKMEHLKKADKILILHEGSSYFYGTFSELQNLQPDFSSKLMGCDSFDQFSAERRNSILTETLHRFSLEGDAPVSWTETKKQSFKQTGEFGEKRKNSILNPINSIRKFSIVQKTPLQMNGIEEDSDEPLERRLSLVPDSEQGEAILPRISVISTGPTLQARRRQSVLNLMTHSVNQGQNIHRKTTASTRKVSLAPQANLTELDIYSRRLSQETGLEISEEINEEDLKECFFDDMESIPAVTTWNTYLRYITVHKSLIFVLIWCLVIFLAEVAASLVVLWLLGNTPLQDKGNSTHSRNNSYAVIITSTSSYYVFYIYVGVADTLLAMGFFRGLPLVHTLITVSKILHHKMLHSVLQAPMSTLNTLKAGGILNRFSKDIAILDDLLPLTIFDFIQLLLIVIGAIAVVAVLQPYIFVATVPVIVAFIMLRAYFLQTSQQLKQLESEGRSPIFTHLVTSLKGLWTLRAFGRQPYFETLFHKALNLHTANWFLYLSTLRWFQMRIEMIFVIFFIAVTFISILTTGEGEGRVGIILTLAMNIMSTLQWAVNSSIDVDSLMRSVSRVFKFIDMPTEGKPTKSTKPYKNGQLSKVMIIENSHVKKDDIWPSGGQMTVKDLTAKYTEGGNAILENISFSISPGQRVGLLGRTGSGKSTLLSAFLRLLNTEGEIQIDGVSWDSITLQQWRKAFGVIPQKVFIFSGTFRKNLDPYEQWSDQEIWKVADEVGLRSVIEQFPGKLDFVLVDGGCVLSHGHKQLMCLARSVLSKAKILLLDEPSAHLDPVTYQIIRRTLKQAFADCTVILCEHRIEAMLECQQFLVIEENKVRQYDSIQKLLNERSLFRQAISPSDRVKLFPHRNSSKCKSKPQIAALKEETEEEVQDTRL
Cystic fibrosis transmembrane conductance regulator, sequence (P13569 as listed by the source): as above

On to `O=C(O)Cc1csc(NC(=O)c2ccc(I)cc2)n1`, for which the outcome in experiment [1] was inactive.

On to `CCOC(=O)Cc1csc(N(CC)C(=O)c2ccccc2)n1`, for which, in experiment [1], the result was inactive.

Take `CCOC(=O)Cc1csc(N(CC)C(=O)c2ccc(I)cc2)n1`: the result in experiment [1] and in experiment [6] was inactive. For the same compound, the result in experiment [2] and in experiment [5] was Active. In experiment [3], the Emax is 1.9. Further, the EC50 in experiment [4] was determined as 3200 nM.

Take `CCN(C(=O)c1ccc(I)cc1)c1nc(CC(=O)O)cs1`: the outcome in experiment [1] was inactive.

`O=C(O)Cc1csc(NC(=O)c2ccc(Cl)cc2)n1`: the result in experiment [1] was inactive.

With `CCOC(=O)Cc1csc(NC(=O)c2ccc(I)cc2)n1`, in experiment [1], the result was inactive.

As to `COc1cc(C(=O)Nc2nc(CC(=O)O)cs2)cc(OC)c1OC`, the outcome in experiment [1] was inactive.

As to `CCN(C(=O)c1ccccc1)c1nc(CC(=O)O)cs1`, in experiment [1], the result was inactive.

Consider `CCOC(=O)Cc1csc(NC(=O)c2cc(OC)c(OC)c(OC)c2)n1`, for which the result in experiment [1] was inactive.

As for `O=C(O)Cc1csc(NC(=O)c2ccccc2)n1`, the outcome in experiment [1] was inactive.

In the case of `CCOC(=O)Cc1csc(N(CC)C(=O)c2ccc(Cl)cc2)n1`, the result in experiment [1] and in experiment [6] was inactive. The outcome in experiment [2] and in experiment [5] was Active. Also, in experiment [3], the Emax was found to be 1.8. In experiment [4], the EC50 stood at 1800 nM.

As to `CCOC(=O)Cc1csc(NC(=O)c2ccccc2)n1`, the outcome in experiment [1] was inactive.

Turning to `CCN(C(=O)c1ccc(Cl)cc1)c1nc(CC(=O)O)cs1`, the outcome in experiment [1] was inactive.

On to `CC(C)(C)c1cc(C(C)(C)C)c(NC(=O)c2c[nH]c3ccccc3c2=O)cc1O`, for which the result in experiment [7] was inactive.

Take `CCOC(=O)Cc1csc(NC(=O)c2ccc(Cl)cc2)n1`: in experiment [1], the outcome was inactive.

In the case of `CCN(C(=O)c1cc(OC)c(OC)c(OC)c1)c1nc(CC(=O)O)cs1`, in experiment [1], the outcome was inactive.

Take `CCOC(=O)Cc1csc(N(CC)C(=O)c2cc(OC)c(OC)c(OC)c2)n1`: the outcome in experiment [1] was inactive.
